The list is not random: actives were taken first. Their share in the collection is about 3.5%.
MrgX1 allo act: allosterically activates human MrgX1 receptor signaling. Q96LB2. MrgX1-HEK293, Fluo-4 calcium flux, FDSS; stronger effect = higher value. B-score at 10 µM. actives 0.63% (n = 310,000). AID 588675;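 active = plate-corrected calcium response at least 3 library SD above typical, normal starting fluorescence, not activating the receptor alone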;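 note: compound read alongside a low EC10 to EC30 dose of BAM8-22 agonist; peak minus trough fluorescence over baseline measured at the second addition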
RGS4 inh: human RGS4 inhibition | actives 0.45% (n = 310,000) | B-score at 10 µM | HEK293 M3R/RGS4 inducible, Fluo-4 calcium flux; stronger effect = higher value; triggered by carbachol at its EC20 | P49798;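 active = B-score, a plate-corrected calcium signal, over three deviations above library mean, with baseline fluorescence within five deviations of library mean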;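 note: RGS4 expression induced by doxycycline in cells with stable M3 receptor; B-score is computed from the integrated fluorescence ratio over baseline after carbachol; higher B-score means a larger calcium signal and so more RGS4 inhibition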
Target sequence (P49798 whole entry, looked up): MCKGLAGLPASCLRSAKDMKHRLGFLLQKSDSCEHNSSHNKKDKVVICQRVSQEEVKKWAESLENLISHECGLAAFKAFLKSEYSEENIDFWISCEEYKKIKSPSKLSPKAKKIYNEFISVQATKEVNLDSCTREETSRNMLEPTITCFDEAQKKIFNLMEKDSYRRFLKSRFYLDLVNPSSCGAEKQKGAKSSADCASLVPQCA
MrgX1 ag: human MrgX1 receptor agonism, primary screen | B-score at 10 µM | actives 0.44% (n = 310,000) | Q96LB2 | MrgX1-HEK293 cells, Fluo-4 calcium fluorescence, agonist mode; stronger effect = higher value;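 active = calcium response B-score plate-corrected fluorescence ratio at least 3 library SD, with starting fluorescence B-score inside 5 SD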
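Assay system: stable human MrgX1 HEK293 cell line. Quantity: 15,000 cells per well. Schedule: cells plated overnight, dye loaded 0.5 h 37 °C, 0.5 h room temperature. Detection: Fluo-4 NW calcium-flux fluorescence, kinetic read. Read-out basis: peak-minus-minimum fluorescence over baseline, converted to B scores. Control set: positive and negative control wells on each plate.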
MrgX1 antagonist: antagonists of human MrgX1 receptor; Q96LB2; MRGX1-HEK293 calcium flux, Fluo-4, BAM8-22 antagonism; stronger effect = lower value; B-score at 10 µM; actives 1.3% (n = 310,000); AID 588676;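 active = calcium-response B-score plate-corrected more than 3 library SD below zero, starting fluorescence within 5 deviations, no agonist response on first addition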;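 note: peak minus trough fluorescence over baseline after final BAM8-22 challenge near maximal dose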
RGS4 act: RGS4 potentiation or activation. HEK293 M3R/inducible RGS4, carbachol calcium flux Fluo4; stronger effect = lower value. B-score at 10 µM. actives 0.92% (n = 310,000);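 active = B-score of the integrated calcium signal more than 4 SD below the library mean, with starting fluorescence not abnormally high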;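 note: negative B-score means reduced calcium response which marks RGS4 activation or potentiation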
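test system = M3R-expressing HEK293 line, RGS4 induced by doxycycline | probe or stimulus = carbachol at ECmax as muscarinic agonist stimulus | timing = dye loading 30 min 37 °C, buffer rest 30 min RT | signal = calcium dye Fluo4 fluorescence | evaluation = B score from integrated fluorescence ratio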
RGS4 block valid: RGS4 inhibitor validation; shares compounds with RGS4 inh; HEK293 M3R/RGS4, carbachol calcium Fluo-4 fluorescence; carbachol added at its EC20; 0 = buffer wells, 100 = carbachol control; calcium response, % at 10 µM; actives 65% (n = 1,700); AID 492999;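 active = duplicate-averaged calcium response above the buffer-only control mean plus 5 SD of those controls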;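 note: integrated fluorescence ratio F max minus min over baseline F0; higher response in RGS4-induced cells means RGS4 inhibition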
RGS4 uninduced: non-induced cell nonspecific activity of RGS4 inhibitors; activity (percent), % at 10 µM; actives 20% (n = 1,900); shares compounds with RGS4 inh; HEK293 M3R non-induced, carbachol calcium Fluo-4; submaximal (EC20) carbachol stimulus; buffer wells 0%, carbachol control wells 100%; call rule not given here;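 note: RGS4 induction absent so cells express M3R without RGS4; higher means more calcium signal and flags a non-specific hit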
M3R basal Ca ctr: second counter-screen for RGS4 inhibitors: non-induced cells without carbachol | shares compounds with RGS4 inh | actives 22% (n = 1,900) | HEK293 M3R/RGS4 non-induced, Fluo-4 calcium, no carbachol; normalised: buffer wells 0%, carbachol wells 100% | calcium response (agonist-mode artifact), % at 10 µM;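 active = duplicate-averaged calcium rise in uninduced cells above buffer wells' mean plus 5 SD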
* marks the source's active call; other numbers are inactive results; i = inactive; . = no result given.

SMILES	MrgX1 allo act	RGS4 inh	MrgX1 ag	MrgX1 antagonist	RGS4 act	RGS4 block valid	RGS4 uninduced	M3R basal Ca ctr
CC(Nc1nc(-c2ccc(F)cc2)cs1)c1nc2cc(Cl)c(N3CCCCC3)cc2n1CCOCCO (stereo not given)	i	i	i	i	i	i	i	i
O=C(CSc1nnc(SCc2ccccc2Cl)s1)N/N=C/c1c[nH]c2ccccc12	i	6.8*	i	i	i	14%*	i	i
COc1cc(C2C3=C(CCCC3=O)Nc3c2c(C)nn3-c2cccc(C)c2)cc(OC)c1O (stereo not given)	i	6.3*	i	i	i	14%*	40%*	i
COc1ccc(N(CCC(=O)O)S(=O)(=O)c2ccc(C)cc2C)cc1	i	i	i	i	i	.	.	.
Cc1cc(C)cc(NS(=O)(=O)c2ccc3c(c2)C(C)(C)C(=O)N3C)c1	i	i	i	i	i	.	.	.
COc1cc(/C=C/C(=O)c2ccc(O)cc2)ccc1OCC#N	i	4.7*	i	i	i	10%*	i	i
Cc1[nH]nc(-c2ccc(O)cc2O)c1-c1ccc(Cl)cc1	i	28*	i	i	i	54%*	i	32%*
CCN(Cc1ccccc1)Cc1nnnn1Cc1ccccc1	i	i	i	i	i	.	.	.
Fc1ccc(-c2[nH]ncc2CN2CCN(c3ccc(F)cc3)CC2)cc1	i	6.9*	i	i	i	22%*	50%*	i
BrC(=C\c1ccccc1)/C=N/Nc1nc(N2CCOCC2)nc(N2CCOCC2)n1	i	i	i	i	i	.	.	.
Cc1ccc(NC(=O)CN(C)C(=O)c2cccnc2Nc2cccc(C(F)(F)F)c2)cc1	i	6.8*	i	i	i	18%*	i	i
CCOC(=O)Cc1csc(NC(=O)c2cccs2)n1	i	i	i	i	i	.	.	.
C/C(N)=C(/C#N)C(=O)CSc1nc2ccccc2c(=O)n1-c1ccccc1C	i	i	i	i	i	.	.	.
CCCCn1c(SCC(=O)NC(C)CC)nc2ccc(N3CCOCC3)cc2c1=O (stereo not given)	i	i	i	i	i	.	.	.
COc1cccc(/C=C2\C(=O)C(=O)c3ccccc32)c1	i	11*	30*	i	i	14%*	i	10%*
CCc1c(O)nc(SCC(=O)Nc2nc3ccccc3s2)n(C2CCCCC2)c1=O	i	5.8*	i	i	i	37%*	i	i
c1ccc2c(SCc3cn4ccccc4n3)nncc2c1	i	i	i	i	i	.	.	.
COc1ccc(C(=O)C2CCCN(Cc3c(O)cccc3OC)C2)cc1OC (stereo not given)	i	i	i	i	i	.	.	.
CC(=O)Nc1ccc(NC(=O)CC2Nc3cccc4cccc(c34)NC2=O)cc1 (stereo not given)	i	i	i	i	i	i	i	i
CCC(C(=O)N1CCCC1)n1nc(C)c2c(C)n(-c3ccccc3)nc2c1=O (stereo not given)	i	i	i	i	i	i	i	i
c1cc(CNc2ccc3c(c2)OCO3)ccn1	i	i	i	i	i	.	.	.
Cc1c(/C=N/NC(=O)CNc2ccccc2)c2ccccn2c1C(=O)c1ccncc1	i	i	i	i	i	i	i	i

Bioassay records deposited in PubChem BioAssay by Johns Hopkins Ion Channel Center.
